In ChEMBL document CHEMBL5030566, “First-in-Class Inhibitors of the Ribosomal Oxygenase MINA53” (J Med Chem, 2021):
Activity calls are given as the source filed them. The rule behind the calls is not given here.

How the values were obtained:
OCI-AML-3 = assay: Antiproliferative activity against human OCI-AML-3 cells at 100 uM incubated for 48 hrs by WST-1 assay; assay type: functional, cell-based
Summary of the method: (§1)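 Leukemia/lymphoma lines plated in triplicate at 5×10^3 cells/well. Exposed to increasing compound concentrations (maximum 100 μM) for 48 h at 37 °C, 5% CO2. WST-1 reagent then added for 1 h. IC50 obtained by nonlinear regression of dose–response curves.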

[1] = Antiproliferative activity against human IMS-M2 cells at 100 uM incubated for 48 hrs by WST-1 assay; assay type: functional, cell-based; summary of the method: as §1
OCI-AML2 = assay: Antiproliferative activity against human OCI-AML2 cells at 100 uM incubated for 48 hrs by WST-1 assay; assay type: functional, cell-based; summary of the method: as §1
MV4-11 = assay: Antiproliferative activity against human MV4-11 cells at 100 uM incubated for 48 hrs by WST-1 assay; assay type: functional, cell-based; summary of the method: as §1
Kasumi 1 = assay: Antiproliferative activity against human Kasumi 1 cells at 100 uM incubated for 48 hrs by WST-1 assay; assay type: functional, cell-based; summary of the method: as §1
U-937 = assay: Antiproliferative activity against human U-937 cells at 100 uM incubated for 48 hrs by WST-1 assay; assay type: functional, cell-based; summary of the method: as §1
KARPAS-299 = assay: Antiproliferative activity against human KARPAS-299 cells at 100 uM incubated for 48 hrs by WST-1 assay; assay type: functional, cell-based; summary of the method: as §1
U-87 MG [2] = assay: Antiproliferative activity against human U-87 MG cells incubated for 72 to 120 hrs by MTT assay; assay type: functional, cell-based; conditions: U-87MG ATCC, time 72-120 hrs
Summary of the method: (§2)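 HT-29, U-87MG or MKN-45 in RPMI with 10% FBS and L-glutamine. Seeded in sextuplicate at 1.5×10^3 cells/well; compounds at 10–100 μM added after 24 h and left 72, 96 or 120 h; 0.5% DMSO control. MTT absorbance read; viability as treated/control ×100. Mean ± SD of two independent experiments in triplicate.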

MKN-45 = assay: Antiproliferative activity against human MKN-45 cells at 10 to 100 uM incubated for 72 to 120 hrs by MTT assay; assay type: functional, cell-based; conditions: dose 10-100 µM, time 72-120 hrs; summary of the method: as §2
HeLa [3] = assay: Antiproliferative activity against human HeLa cells at 10 to 100 uM incubated for 72 to 120 hrs by MTT assay; assay type: functional, cell-based; conditions: dose 10-100 µM, time 72-120 hrs
Summary of the method: (§3)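 HEK293T or HeLa grown in DMEM with 10% FBS, mycoplasma-tested and STR-authenticated. Compounds added 24 h after seeding at 10–100 μM for 72–120 h; 0.5% DMSO as control. Viability by MTT colorimetric assay, expressed as treated/control ×100.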

HT-29 = assay: Antiproliferative activity against human HT-29 cells at 10 to 100 uM incubated for 72 to 120 hrs by MTT assay; assay type: functional, cell-based; conditions: dose 10-100 µM, time 72-120 hrs; summary of the method: as §2
HEK-293T = assay: Antiproliferative activity against human HEK293T cells at 10 to 100 uM incubated for 72 to 120 hrs by MTT assay; assay type: functional, cell-based; conditions: dose 10-100 µM, time 72-120 hrs; summary of the method: as §3
HEK293T [4] = assay: Binding affinity to MINA53 in HEK293T cells assessed as substrate trapping using RPL27A as substrate at 100 uM after 18 hrs by immunoprecipitation analysis; assay type: cell-based; conditions: Homo sapiens
Summary of the method: (§4)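 HEK293T transiently expressing HA-MINA53, HA-NO66 or empty vector. Treated with 100 μM compound or 0.5% DMSO for 18 h. Cells lysed 1 h at 4 °C in JIES buffer; anti-HA agarose IP overnight, washed, eluted with HA peptide. Blots probed for RPL27A (MINA53) or RPL8 (NO66).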

HeLa [5] = assay: Binding affinity to MINA53 in HeLa cells assessed as substrate trapping using RPL27A as substrate at 100 uM after 18 hrs by immunoprecipitation analysis; assay type: cell-based; conditions: Homo sapiens
U-87 MG [6] = assay: Binding affinity to MINA53 in U-87MG cells assessed as substrate trapping using RPL27A as substrate at 100 uM after 18 hrs by immunoprecipitation analysis; assay type: cell-based; conditions: Homo sapiens
HEK293T [7] = assay: Binding affinity to NO66 in HEK293T cells assessed as substrate trapping using RPL8 as substrate at 100 uM after 18 hrs by immunoprecipitation analysis; assay type: cell-based; conditions: Homo sapiens; summary of the method: as §4
U-87 MG [8] = assay: Inhibition of KDM5 in human U-87MG cells assessed as increase in H3K4me3 level after 48 hrs by immunofluorescence analysis; assay type: cell-based
Summary of the method: (§5)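 U-87MG on coverslips, treated 24 h after plating with 50 μM compound for 48 h. Reference inhibitors: CPI-455 25 μM (KDM5), IOX-1 100 μM (KDM4), GSK-J4 10 μM (KDM6). PFA-fixed cells immunostained for H3K4me3, H3K9me3 or H3K27me3 with DAPI counterstain. Per-cell nuclear intensity quantified, ≥50 cells per condition; Mann–Whitney test vs DMSO.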

U-87 MG [9] = assay: Inhibition of KDM4 in human U-87MG cells assessed as increase in H3K9me3 level after 48 hrs by immunofluorescence analysis; assay type: cell-based; summary of the method: as §5
U-87 MG [10] = assay: Inhibition of KDM6 in human U-87MG cells assessed as increase in H3K27me3 level after 48 hrs by immunofluorescence analysis; assay type: cell-based; summary of the method: as §5
U-87 MG [11] = assay: Induction of DNA damage in human U-87MG cells assessed as increase in gamma H2AX phosphorylation at ser139 at 20 uM by Western blot analysis; assay type: functional, cell-based; conditions: U-87MG ATCC
U-87 MG [12] = assay: Cytotoxicity against human U-87MG cells assessed as doxorubicin sensitization after 24 hrs in presence of doxorubicin by MTT assay; assay type: functional, cell-based; conditions: U-87MG ATCC
Summary of the method: (§6)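 U-87MG in RPMI with 10% FBS. Treated 24 h with doxorubicin alone, test compound alone, or both at a fixed doxorubicin:compound ratio of 1:20. Viability read by MTT absorbance and expressed as treated/control ×100. Mean ± SD of two independent experiments, each in triplicate.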

U-87 MG [13] = assay: Cytotoxicity against human U-87MG cells assessed as reduction in cell viability after 24 hrs in presence of doxorubicin by MTT assay; assay type: functional, cell-based; conditions: U-87MG ATCC; summary of the method: as §6
U-87 MG [14] = assay: Synergistic cytotoxicity against human U-87MG cells assessed as reduction in cell viability at 20 uM after 24 hrs in presence of doxorubicin by MTT assay; assay type: functional, U-87MG ATCC; summary of the method: as §6
U-87 MG [15] = assay: Induction of cell cycle arrest in human U-87MG cells assessed as accumulation of cells at G2/M phase at 10 uM after 24 hrs by propidium iodide staining based flow cytometry analysis; assay type: functional; conditions: U-87MG ATCC
Summary of the method: (§7)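 U-87MG treated 24 h with 10 μM compound, alone or with 0.5 μM doxorubicin. Cell-cycle phases and Sub-G1 fraction scored; three independent experiments.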

U-87 MG [16] = assay: Induction of apoptosis in human U87-MG cells assessed as increase in sub-G1 cells at 10 uM after 24 hrs by propidium iodide staining based flow cytometry analysis; assay type: functional, cell-based; conditions: U-87MG ATCC; summary of the method: as §7
U-87 MG [17] = assay: Induction of apoptosis in human U87-MG cells assessed as increase in apoptotic cells at 10 uM after 24 hrs in presence of 0.5 uM doxorubicin by propidium iodide staining based flow cytometry analysis; assay type: functional, U-87MG ATCC; summary of the method: as §7
U-87 MG [18] = assay: Synergistic cytotoxicity against human U-87MG cells assessed as combinantion index at ED50 after 24 hrs in presence of doxorubicin by MTT assay; assay type: functional, U-87MG ATCC
Summary of the method: (§8)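 Doxorubicin combined with inhibitor at a fixed 1:20 concentration ratio, 24 h exposure, U-87MG viability read by MTT. Combination index calculated with the CI equation and plotted against fractional growth inhibition. CI <0.9 is scored as synergism, 0.9–1.1 as additivity, >1.1 as antagonism. Mean of two independent experiments in triplicate.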

U-87 MG [19] = assay: Synergistic cytotoxicity against human U-87MG cells assessed as combinantion index at ED75 after 24 hrs in presence of doxorubicin by MTT assay; assay type: functional, U-87MG ATCC; summary of the method: as §8
U-87 MG [20] = assay: Synergistic cytotoxicity against human U-87MG cells assessed as combinantion index at ED90 after 24 hrs in presence of doxorubicin by MTT assay; assay type: functional, U-87MG ATCC; summary of the method: as §8
Homo sapiens [21] = species: Homo sapiens; assay: Inhibition of recombinant human NO66 expressed in Escherichia coli BL21 (DE3) using RPL8 N205PVEHPFGGGNHQHIGKPST224 as substrate at 100 uM preincubated for 15 mins followed by substrate addition and measured after 30 to 60 mins by RapidFire Mass spectrometry assay; conditions: time 45-75 min
Summary of the method: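 NO66 (E. coli BL21(DE3)-R3-pRARE2, TEV-cleaved) at 375 nM in 50 mM MES pH 7.0, 150 mM NaCl. Preincubated 15 min with compound. […] Formic-acid quench, RapidFire SPE-MS % hydroxylation.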

Homo sapiens [22] = species: Homo sapiens; assay: Inhibition of recombinant human MINA53 expressed in Escherichia coli BL21 (DE3) using RPL27A G31RGNAGGLHHHRINFDKYHP49 as substrate at 100 uM preincubated for 15 mins followed by substrate addition and measured after 30 to 60 mins by RapidFire Mass spectrometry assay; conditions: time 45-75 min
NB-4 = assay: Antiproliferative activity against human NB-4 cells at 100 uM incubated for 48 hrs by WST-1 assay; assay type: functional, cell-based; summary of the method: as §1
HL-60 = assay: Antiproliferative activity against human HL-60 cells at 100 uM incubated for 48 hrs by WST-1 assay; assay type: functional, cell-based; summary of the method: as §1
U-87 MG [23] = assay: Antagonist cytotoxicity against human U-87MG cells assessed as reduction in cell viability at 20 uM after 24 hrs in presence of doxorubicin by MTT assay; assay type: functional, cell-based; conditions: U-87MG ATCC; summary of the method: as §6

Row | SMILES | IC50 (OCI-AML-3) | IC50 [1] | IC50 (OCI-AML2) | IC50 (MV4-11) | IC50 (Kasumi 1) | IC50 (U-937) | IC50 (KARPAS-299) | Activity (U-87 MG [2]) | Activity (MKN-45) | Activity (HeLa [3]) | Activity (HT-29) | Activity (HEK-293T) | Activity (HEK293T [4]) | Activity (HeLa [5]) | Activity (U-87 MG [6]) | Activity (HEK293T [7]) | Activity (U-87 MG [15]) | CI (U-87 MG [18]) | CI (U-87 MG [19]) | CI (U-87 MG [20]) | further results
1 | O=C(O)c1cnc(SCCc2ccccc2)[nH]c1=O | Not Active | Not Active | Not Active | Not Active | Not Active | Not Active | Not Active | Active | Active | Active | inactive | Active | Active | Active | Active | inactive | Active | 0.32 | 0.63 | 22.1 | inhibition (U-87 MG [8]): inactive; inhibition (U-87 MG [9]): inactive; inhibition (U-87 MG [10]): inactive; Activity (U-87 MG [11]; TDE = time-dependent effect): Tde; Activity (U-87 MG [12]): Dose-Dependent Effect; Activity (U-87 MG [13]): Dose-Dependent Effect; Activity (U-87 MG [14]): 75%; Activity (U-87 MG [16]): Active; Activity (U-87 MG [17]): 60%
2 | COC(=O)c1cnc(SCCCc2ccccc2)[nH]c1=O |  |  |  |  |  |  |  | Active | Active |  | Active |  |  |  |  |  |  |  |  |  | 
3 | O=C(O)CCNc1cc(N2CCc3ccccc3CC2)nc(-c2ccccn2)n1 |  |  |  |  |  |  |  |  |  |  |  |  |  |  |  |  |  |  |  |  | inhibition (Homo sapiens [21]): inactive; inhibition (Homo sapiens [22]): inactive
4 | O=C(O)c1c[nH]c(=S)[nH]c1=O | Not Active | Not Active | Not Active | Not Active | Not Active | Not Active | Not Active | inactive | inactive |  | inactive |  |  |  |  |  | inactive | 1 | 1 | 1 | IC50 (NB-4): Not Active; IC50 (HL-60): Not Active; Activity (U-87 MG [11]): inactive; Activity (U-87 MG [23]): Active
5 | O=C(O)c1cnc(SCCCc2ccccc2)[nH]c1=O | Not Active | Not Active | Not Active | Not Active | Not Active | Not Active | Not Active | Active | Active | Active | inactive | Active | Active | Active | Active | inactive | Active | 0.21 | 0.13 | 0.18 | inhibition (U-87 MG [8]): inactive; inhibition (U-87 MG [9]): inactive; inhibition (U-87 MG [10]): inactive; Activity (U-87 MG [11]; TDE = time-dependent effect): Tde; Activity (U-87 MG [12]): Dose-Dependent Effect; Activity (U-87 MG [13]): Dose-Dependent Effect; Activity (U-87 MG [14]): 75%; Activity (U-87 MG [16]): Active; Activity (U-87 MG [17]): 60%
